# Results taken from paper PMC2659760 (The Journal of organic chemistry, 2009).
# “Also recorded” adds a separate entry of the source. Where two headings read alike, the source gives them in different places.
# Legend:
# [1] = target: T1, bovine plasma amine oxidase (BPAO) (Bos taurus, UniProt Q29437); experiment: Substrate activity with BPAO; assay type: biochemical; conditions: kcat/Km relative to BA = 1
# T1 sequence (Q29437 17-762): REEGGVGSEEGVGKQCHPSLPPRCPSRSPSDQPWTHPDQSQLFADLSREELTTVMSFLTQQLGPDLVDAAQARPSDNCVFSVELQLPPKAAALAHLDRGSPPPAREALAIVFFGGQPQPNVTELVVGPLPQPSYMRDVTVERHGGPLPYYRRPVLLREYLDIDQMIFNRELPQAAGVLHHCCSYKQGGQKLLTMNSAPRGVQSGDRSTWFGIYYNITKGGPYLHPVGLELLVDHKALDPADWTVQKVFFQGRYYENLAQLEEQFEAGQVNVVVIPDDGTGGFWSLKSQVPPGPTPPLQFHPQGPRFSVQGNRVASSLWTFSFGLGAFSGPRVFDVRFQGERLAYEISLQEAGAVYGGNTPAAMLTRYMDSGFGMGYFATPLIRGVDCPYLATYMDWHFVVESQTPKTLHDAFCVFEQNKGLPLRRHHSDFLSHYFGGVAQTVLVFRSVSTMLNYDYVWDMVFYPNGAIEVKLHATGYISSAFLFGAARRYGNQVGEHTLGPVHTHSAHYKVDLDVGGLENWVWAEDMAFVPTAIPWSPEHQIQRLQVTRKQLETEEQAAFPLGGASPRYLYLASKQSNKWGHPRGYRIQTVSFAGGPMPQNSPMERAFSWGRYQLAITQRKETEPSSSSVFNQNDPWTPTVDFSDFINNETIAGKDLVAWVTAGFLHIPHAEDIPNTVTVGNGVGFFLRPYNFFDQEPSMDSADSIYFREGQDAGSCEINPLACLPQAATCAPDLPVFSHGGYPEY
# BPAO [2] = target: T2, BPAO (Bos taurus, UniProt Q29437); experiment: Selectivity: initial oxidation velocity with BPAO; assay type: biochemical, bovine; conditions: for V0: 30 °C, 250 nm
# T2 sequence (Q29437 17-762): T1 sequence (Q29437 17-762)
# Procedure, shortened: (§1)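 Purified enzyme was diluted into 20 µM fluorogenic amine substrate in 0.1 M pH 7.2 phosphate buffer, or into 5 mM benzylamine in 50 mM pH 7.2 phosphate buffer, at 30 °C. Absorbance at 250 nm was followed for 30 s. Slopes were converted to nM s−1 using extinction coefficients of the aldehyde products at 250 nm.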
# [3] = target: Arthrobacter globiformis amine oxidase (AGAO) (Arthrobacter globiformis, UniProt P46881); experiment: Selectivity: initial oxidation velocity with AGAO; assay type: biochemical; conditions: for V0: 30 °C, 250 nm
# Procedure, shortened: as §1
# [4] = target: T3, Pichia pastoris lysyl oxidase (PPLO) (Komagataella pastoris, UniProt Q96X16); experiment: Selectivity: initial oxidation velocity with PPLO; assay type: biochemical; conditions: for V0: 30 °C, 250 nm
# T3 sequence (Q96X16 19-787): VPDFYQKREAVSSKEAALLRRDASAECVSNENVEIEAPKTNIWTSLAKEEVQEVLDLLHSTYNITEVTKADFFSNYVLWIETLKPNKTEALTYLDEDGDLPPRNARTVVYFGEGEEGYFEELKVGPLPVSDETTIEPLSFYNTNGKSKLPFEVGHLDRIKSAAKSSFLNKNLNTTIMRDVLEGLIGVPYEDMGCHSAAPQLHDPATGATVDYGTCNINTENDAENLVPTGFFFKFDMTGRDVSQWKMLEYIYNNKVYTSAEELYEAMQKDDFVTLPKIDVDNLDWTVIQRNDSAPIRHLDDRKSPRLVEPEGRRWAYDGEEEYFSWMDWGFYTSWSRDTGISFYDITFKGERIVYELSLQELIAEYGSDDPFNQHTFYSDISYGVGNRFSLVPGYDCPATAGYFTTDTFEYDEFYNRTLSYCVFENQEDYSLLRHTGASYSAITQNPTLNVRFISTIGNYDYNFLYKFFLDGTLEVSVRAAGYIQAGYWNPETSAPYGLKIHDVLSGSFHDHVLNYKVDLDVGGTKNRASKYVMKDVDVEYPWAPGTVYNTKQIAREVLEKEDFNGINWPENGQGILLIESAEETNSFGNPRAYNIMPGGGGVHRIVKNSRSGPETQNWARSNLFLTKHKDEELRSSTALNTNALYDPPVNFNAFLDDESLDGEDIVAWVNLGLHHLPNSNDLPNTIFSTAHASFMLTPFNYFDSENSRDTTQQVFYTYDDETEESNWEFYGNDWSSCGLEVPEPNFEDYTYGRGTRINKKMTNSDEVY
# Procedure, shortened: as §1
# [5] = test system: rat liver monoamine oxidase (MAO-B); experiment: Selectivity: initial oxidation velocity with rat liver MAO-B; assay type: biochemical; conditions: for V0: 30 °C, 250 nm, rat liver mitochondria
# Procedure, shortened: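 MAO-B source: isolated rat liver mitochondria, protein by biuret (BSA standard). Thawed suspension in mannitol/sucrose/MOPS pH 7.4 diluted with 0.1 M pH 7.2 phosphate containing 0.25% Triton X-100, warmed to 30 °C. Aliquot added to 20 µM test amine (0.1 M phosphate) or 5 mM benzylamine (50 mM phosphate). A250 followed 30 s at 30 °C; rates via extinction coefficients.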
# [6] = target: T4, porcine kidney diamine oxidase (pkDAO) (Sus scrofa, UniProt Q9TRC7); experiment: Selectivity: initial oxidation velocity with pkDAO; assay type: biochemical; conditions: for V0: 37 °C, 250 nm
# T4 sequence (Q9TRC7 25-755): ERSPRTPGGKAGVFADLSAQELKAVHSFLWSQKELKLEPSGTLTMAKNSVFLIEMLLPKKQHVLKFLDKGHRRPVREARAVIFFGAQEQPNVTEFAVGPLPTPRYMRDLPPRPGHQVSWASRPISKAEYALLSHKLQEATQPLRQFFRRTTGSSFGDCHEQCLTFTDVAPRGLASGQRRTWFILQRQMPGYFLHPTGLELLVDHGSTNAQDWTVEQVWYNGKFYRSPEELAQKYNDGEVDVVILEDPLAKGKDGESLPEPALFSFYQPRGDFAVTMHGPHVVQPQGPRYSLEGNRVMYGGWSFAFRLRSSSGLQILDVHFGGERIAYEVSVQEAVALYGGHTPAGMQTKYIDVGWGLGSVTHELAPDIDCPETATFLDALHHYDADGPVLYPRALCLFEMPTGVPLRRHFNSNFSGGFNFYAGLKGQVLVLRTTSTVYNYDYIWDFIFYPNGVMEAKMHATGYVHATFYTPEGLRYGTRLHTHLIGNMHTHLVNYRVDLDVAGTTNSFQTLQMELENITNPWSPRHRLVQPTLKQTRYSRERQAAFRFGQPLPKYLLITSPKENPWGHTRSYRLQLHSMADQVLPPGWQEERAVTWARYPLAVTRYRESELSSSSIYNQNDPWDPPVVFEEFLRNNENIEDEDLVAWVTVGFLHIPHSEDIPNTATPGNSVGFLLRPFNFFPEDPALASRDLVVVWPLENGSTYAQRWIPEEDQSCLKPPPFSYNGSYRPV
# Procedure, shortened: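 Porcine kidney DAO (from 10 mg/mL stock) in 0.1 M pH 7.2 phosphate buffer, equilibrated at 37 °C. Test amine (final 20 µM) or p-xylylenediamine (final 1.5 mM) was added. Absorbance at 250 nm was read for 30 s at 37 °C. Rates were computed using a literature extinction coefficient for p-(aminomethyl)benzaldehyde.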
# Solubility = assay type: physicochemical
# BPAO [7] = target: T2, BPAO; experiment: Inhibition of BPAO evaluated with the new fluorometric assay; assay type: biochemical, bovine
# Procedure, shortened: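 BPAO (50 nM) in 0.1 M pH 7.2 phosphate buffer, held 5 min at 2 °C, then given test inhibitor (final 1–10 µM; repeat at 30 °C with 0.125–2 µM). Aliquots taken over time and assayed at 30 °C: 10 µM fluorogenic amine substrate, emission 453 nm (λex 350 nm), 30 s. Residual activity relative to an inhibitor-free control; t1/2 per concentration fed Kitz–Wilson plot.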
# BPAO [8] = target: T2, BPAO; conditions: ref 8d, cited from earlier work
# [9] = BA 5 mM in 50 mM pH 7.2 phosphate buffer
# [10] = 12 20 µM in 0.1 M pH 7.2 phosphate buffer
smiles,measurement,setting,value
"NCc1ccccc1 [BA, benzylamine, reference compound]",relative activity,[1]; UV-vis spectrophotometry,1
same,V0,BPAO [2]; [9],82.8 nM/s
same,V0,[3]; [9],54.7 nM/s
same,V0,[4]; [9],67.2 nM/s
same,V0,[5]; [9],103.1 nM/s
"NCc1ccc(CN)cc1 [PXDA, p-xylylenediamine, reference compound]",V0,[6]; PXDA 1.5 mM in 0.1 M pH 7.2 phosphate buffer,51.8 nM/s
"COc1ccc2cc(CN)ccc2c1.Cl [compound 1, 6-Methoxy-2-naphthalenemethaneamine hydrochloride]",relative activity,[1]; UV-vis spectrophotometry,2.2
same,relative activity,[1]; fluorescence spectrophotometry,2.2
same,solubility (in words),Solubility,poor solubility; also recorded: poorly soluble
"Cl.Cl.NCCOc1ccc2cc(CN)ccc2c1 [compound 9, 2-(6-(Aminomethyl)naphthalen-2-yloxy)ethylamine dihydrochloride]",relative activity,[1]; fluorescence spectrophotometry,2.9×10^2
"CNCCOc1ccc2cc(CN)ccc2c1.Cl.Cl [compound 10, (2-(6-(Aminomethyl)naphthalen-2-yloxy)ethyl)methylamine dihydrochloride]",relative activity,[1]; fluorescence spectrophotometry,1.5×10^3
"CN(C)CCOc1ccc2cc(CN)ccc2c1.Cl.Cl [compound 11, (2-(6-(Aminomethyl)naphthalen-2-yloxy)ethyl)dimethylamine dihydrochloride]",relative activity,[1]; fluorescence spectrophotometry,3.1×10^3
"C[N+](C)(C)CCOc1ccc2cc(CN)ccc2c1.Cl.[Cl-] [compound 12, (2-(6-(Aminomethyl)naphthalen-2-yloxy)ethyl)trimethylammonium chloride hydrochloride]",relative activity,[1]; fluorescence spectrophotometry,5.4×10^3
same,substrate activity with BPAO (in words),BPAO [2],metabolized quickly
same,V0,BPAO [2]; [10],62.3 nM/s
same,substrate activity with BPAO (in words),BPAO [2]; listed as ANETA,good substrate
same,substrate activity with pkDAO (in words),[6],no significant substrate activity
same,V0,[6]; [10],1.0 nM/s
same,substrate activity with pkDAO (in words),[6]; listed as ANETA,not a substrate
same,substrate activity with AGAO (in words),[3],no significant substrate activity
same,V0,[3]; [10],1.3 nM/s
same,V0,[4]; [10],24.8 nM/s
same,substrate activity with PPLO (in words),[4]; compared with BPAO,comparable rate
same,substrate activity with MAO-B (in words),[5],no significant substrate activity
same,V0,[5]; [10],0.6 nM/s
same,substrate activity with MAO-B (in words),[5]; listed as ANETA,not a substrate
"C=C=CCN [compound 29, 1-Amino-2,3-butadiene]",slope of the Kitz and Wilson plot,"BPAO [7]; inactivation at 2 °C, BPAO 50 nM",10.8
same,IC50,"BPAO [7]; read-out: 5 min IC50, 30 °C",250 nM
same,IC50,"BPAO [7]; read-out: 10 min IC50, 30 °C",125 nM
same,slope of the Kitz and Wilson plot,"BPAO [8]; BA assay, 2 °C",10.2
same,IC50,"BPAO [8]; read-out: 5 min IC50, BA assay with 1 µM BPAO, previous estimation",1250 nM
